# Shown are actives, neighbours in structure and some others; about 1.8% of the full set was active somewhere.
# HTRA1 inh – HTRA1 serine protease inhibitors, primary screen, biochemical, fluorescence polarization, HTS | Q92743 | recombinant HTRA1, FP-rhodamine activity-based probe | inhibition, % at 5.96 µM | 340,000 compounds, 0.5% hits | AID 504803, 2011; in the data active means inhibition above about 36%;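 further: 0% = enzyme with DMSO and 100% = wells lacking enzyme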
# Target sequence (Q92743 whole entry, looked up): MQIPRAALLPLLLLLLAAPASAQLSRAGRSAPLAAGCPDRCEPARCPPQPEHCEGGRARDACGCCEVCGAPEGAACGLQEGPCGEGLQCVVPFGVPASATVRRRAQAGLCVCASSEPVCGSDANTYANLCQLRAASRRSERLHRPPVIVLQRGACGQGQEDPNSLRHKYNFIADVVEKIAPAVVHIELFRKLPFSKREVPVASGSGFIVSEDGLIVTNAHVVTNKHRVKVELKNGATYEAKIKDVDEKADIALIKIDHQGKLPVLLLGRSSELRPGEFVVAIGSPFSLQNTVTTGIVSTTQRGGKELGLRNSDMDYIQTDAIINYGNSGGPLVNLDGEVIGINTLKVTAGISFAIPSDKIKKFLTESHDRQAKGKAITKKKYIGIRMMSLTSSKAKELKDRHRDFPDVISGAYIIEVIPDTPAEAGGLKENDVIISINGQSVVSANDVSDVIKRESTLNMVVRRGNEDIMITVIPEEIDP
# ABHD4 inh – ABHD4 inhibitors, primary screen, biochemical, fluorescence polarization, mouse | (Lyso)-N-acylphosphatidylethanolamine lipase (Mus musculus), Q8VD66 | purified mABHD4, FP-Rh probe fluorescence polarization | inhibition, % at 8.92 µM | 370,000 compounds, 0.54% hits | AID 720543, 2013;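 active means inhibition exceeding the mean over every tested compound plus 3 SD, cut at about 30% in these data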;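 further: 0% = plate median of compound wells and 100% = S159A mutant with DMSO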
#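 Assay system: mouse ABHD4 enzyme, wild type / Also added: fluorescent activity-based probe FP-Rh / Doses: single nominal dose of 8.92 µM, 0.89% DMSO final / Timing: 45 min compound pre-incubation plus 60 min probe step, 25 °C / Signal: FP readout, ex 525 nm / em 598 nm / Control set: S159A mutant/DMSO as 100%, compound-well median as 0%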
# DDE Tn7 FP inh – inhibitors of Tn7 peptide binding to fibrin DD(E), primary screen, biochemical, fluorescence polarization, human fibrin, Tn7 probe; Fibrinogen beta chain (Homo sapiens), P02675; FP displacement of FITC-Tn7 peptide from fibrin DD(E); 0% = median of compound wells per plate; inhibition, % at 8.3 µM; 370,000 compounds, 0.13% hits;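 active means inhibition above the mean of compounds falling within the control limits plus 3 SD of them, cut at about 14% in these data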;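 further: 0% = plate median of compound wells and 100% = 10 µM Aha-Tn7 peptide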
#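 system = human fibrin DD(E) protein | quantity = DD(E) 2 µM final | medium = Tris/NaCl/CaCl2 buffer, pH 7.8 | also added = labelled Tn7 tracer, 0.1 µM | compound dosing = single point at 8.3 µM | timing = compound with protein 10 min, then 3 h after probe, room temperature | signal = FP measurement | benchmarks = Aha-Tn7 high control | repeats = one replicate per compound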
# TCR-CD3 inh – inhibitors of human TCR-CD3 interaction, primary screen, biochemical, fluorescence, TAMRA-labeled TCR probe | T-cell receptor (TCR) | inhibition, % at 9.4 µM | 360,000 compounds, 0.37% hits | AID 651800, 2012;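 further: recombinant mutant TCR 2C K166C tagged with TAMRA read by polarization; 0% = receptor in buffer alone and 100% = receptor with positive control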
# DDE Tn6 FP inh – inhibitors of Tn6 peptide binding to fibrin DD(E), primary screen, biochemical, fluorescence polarization, human fibrin, Tn6 probe; Fibrinogen beta chain (Homo sapiens), P02675; Fibrin DD(E) TRITC-Tn6 fluorescence polarization displacement; 370,000 compounds, 0.21% hits; inhibition, % at 8.3 µM;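 active means inhibition above a per-campaign cutoff: mean of compounds within control limits plus 3 SD, cut at about 15% in these data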;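 further: 0% = median of all compound wells on the plate and 100% = blocking peptide control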
# SIAE primary – human SIAE inhibitors, primary screen, biochemical, fluorescence polarization, FP-Rh probe, 1536-well HTS. Sialate O-acetylesterase (Homo sapiens), Q9HAT2. SIAE FP-Rh probe binding. inhibition, % at 9.66 µM. 370,000 compounds, 0.69% hits. AID 1053197, 2014;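 active means inhibition above a cutoff: mean of compounds within the control limits plus 3 SD of those, cut at about 17% in these data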;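 further: 0% = plate median of compound wells and 100% = probe without SIAE protein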
# BSA TAMRA ctr – compounds interfering with TAMRA-BSA probe, counter-screen for TCR-CD3 interaction inhibitor project, biochemical, fluorescence, TAMRA-labeled BSA; shares compounds with TCR-CD3 inh; 1,200 compounds, 10% hits; TAMRA-labeled BSA probe fluorescence counterscreen; inhibition, % at 9.4 µM; in the data active means inhibition above about 23%;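 further: 0% = buffer low control and 100% = reference high control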
# TCR-CD3 conf – TCR-CD3 interaction inhibitors, retest, confirmation, biochemical, fluorescence, TAMRA-labeled TCR probe. shares compounds with TCR-CD3 inh. TAMRA-labeled TCR probe fluorescence binding assay. inhibition, % at 9.4 µM. 1,200 compounds, 48% hits
# * marks the source's active call; other numbers are inactive results; . = not tested or not shown. Unless noted, no stated cut-off is given here; in the data, active means inhibition above about 19%; inactive means the rest.
SMILES,HTRA1 inh,ABHD4 inh,DDE Tn7 FP inh,TCR-CD3 inh,DDE Tn6 FP inh,SIAE primary,BSA TAMRA ctr,TCR-CD3 conf
CCC(=O)NC(c1cccs1)c1cc([N+](=O)[O-])c2cccnc2c1OC (configuration not stated),.,9.9,-1.8,1.3,-1.3,2.3,.,.
CC(C)(C)c1ccc(-c2nnc(SCc3ccccc3)n2Cc2ccco2)cc1,.,-8.0,-7.4,.,4.4,13.5,.,.
O=C(O)c1ccc(S(=O)(=O)NC2CCCc3ccccc32)cc1 (configuration not stated),0.0,3.5,0.2,-1.7,3.9,-0.9,.,.
COc1ccc(/C=N\NC(=O)c2ccccc2Br)cc1COc1ccccc1,-25.8,-2.4,6.8,0.2,-2.8,2.4,.,.
O=C(O)C1=CC[C@@H](c2ccc(Cl)cc2)N(S(=O)(=O)c2ccc(Cl)cc2)[C@H]1c1ccccc1,-42.0,-10.3,1.5,36.4*,4.5,-5.3,-0.2,0.3
CC1=NN(C(=O)c2ccccc2Cl)C(O)(c2ccccc2)C1 (configuration not stated),3.5,-6.8,-1.9,20.8*,4.8,2.7,-17.2,4.7
Cc1c(OC(C(=O)O)c2ccccc2)ccc2c1oc(=O)c1ccccc12 (configuration not stated),-7.7,-2.1,-1.8,19.5*,-12.9,-8.7,2.4,0.2
NS(=O)(=O)c1ccc(N=Nc2c[nH]c(=O)c(O)c2)cc1,17.4,14.4,1.3,26.0*,-6.4,4.3,14.3,36.3*
O=C(O)/C=C\C(=O)Nc1ccccc1C(=O)N1CCN(c2ccc(Cl)cc2)CC1,2.7,-4.2,3.6,-3.8,-2.1,-1.4,.,.
C=CCN1[C@@H](Cc2ccccc2)COc2cccc(F)c2S1(=O)=O,.,-10.3,-4.1,.,0.2,3.2,.,.
Cc1cccc(C(=O)NNC(=O)c2ccc3ccccc3c2)c1,-2.6,8.5,1.7,5.8,-2.4,9.7,.,.
COC(=O)[C@]1(CNC(C)=O)CC(=O)N(Cc2ccc(Cl)cc2)[C@@H]1c1ccc(OC)cc1,.,-4.8,1.2,.,0.2,-3.3,.,.
COc1ccc(C(=O)N/N=C\c2ccc(OC)c(COc3ccccc3Br)c2)c(OC)c1,-66.5,-53.9,3.4,26.1*,-2.9,-83.5,15.6,32.0*
CC(=O)NC(c1ccco1)c1cc(Cl)c2ccccc2c1O (configuration not stated),-1.4,8.1,2.1,-7.6,-0.1,11.1,.,.
O=C(N=Nc1c(O)[nH]c2ccc([N+](=O)[O-])cc12)c1ccccc1[N+](=O)[O-],2.4,10.7,-4.5,-5.6,-1.7,-2.2,.,.
NNC(=O)c1nc[nH]c1C(=O)Nc1ccccn1,5.2,-2.6,7.0,38.0*,3.8,-2.7,2.4,25.1*
COc1ccc(-n2cc(COC(=O)NCCc3c[nH]c4ccccc34)nn2)cc1,.,-7.1,-4.7,.,-2.5,0.9,.,.
COc1cc(NC(=O)C2CCN(c3nnc(-n4cccc4)s3)CC2)cc(OC)c1,.,-8.8,9.5,.,-0.4,-3.7,.,.
Oc1ccc(-c2cn3c(n2)SCC3)cc1O,33.0,23.0,4.1,37.5*,-0.6,6.9,-7.2,32.9*
Cc1ccc2nc(C)cc(SCC(=O)N/N=C/c3ccco3)c2c1,-13.4,8.6,-1.9,19.1*,-5.2,-0.3,0.1,4.0
CCCC(=O)NNC(=O)c1c(O)c2ccccc2[nH]c1=O,15.2,2.1,2.4,33.9*,-3.2,1.2,-2.5,28.3*
COC(=O)[C@]12C[C@H](CC(=O)N3CCSCC3)C(=O)N(Cc3ccco3)C1=C[C@H](C(C)C)O[C@@H]2C1CC1,.,-0.6,0.9,.,-2.6,2.5,.,.
CCC(=O)Nc1cccc(C2=NOC3(C2)C[C@@H](C(N)=O)N(C(=O)COc2ccc(Cl)cc2)C3)c1 (some centres not stated),-12.1,-4.4,-4.8,0.7,-9.2,-5.9,.,.
NC(=O)[C@H]1CC2(CC(c3cccc(NC(=O)COc4ccc(Cl)cc4)c3)=NO2)CN1C(=O)CC(c1ccccc1)c1ccccc1 (some centres not stated),-101.4,-85.4,-6.3,54.3*,-2.4,-73.0,11.5,30.1*
Cc1ccc(-c2cc(C(=O)Nc3ccc(S(=O)(=O)Nc4onc(C)c4C)cc3)[nH]n2)c(O)c1,-24.9,-17.1,-0.4,32.2*,-13.2,-24.1,-12.9,19.6*
SMILES,HTRA1 inh,ABHD4 inh,DDE Tn7 FP inh,TCR-CD3 inh,DDE Tn6 FP inh,SIAE primary,BSA TAMRA ctr,TCR-CD3 conf
O=C(CNC(=O)c1cccc(Br)c1)N/N=C/c1cc(Br)cc(Br)c1O,17.3,6.9,-3.9,47.9*,-7.3,8.2,-12.6,36.4*
CCCC(=O)OC12CCCN(C1)/C(=C/c1ccc(Cl)cc1)C2 (configuration not stated),.,2.1,-3.0,.,1.5,5.0,.,.
O=C(NC1CCCCN(Cc2cccc(Cl)c2)C1=O)c1ccc2ccccc2c1 (configuration not stated),.,-13.7,-5.2,.,9.7,-7.5,.,.
CCC(=O)Nc1ccc2nc3c(=O)[nH]c(=S)[nH]c3nc2c1,16.1,7.2,-5.2,29.0*,-3.0,1.0,-3.3,27.6*
Cc1ccc(N2CC(C(=O)NCc3cccs3)CC2=O)cc1C (configuration not stated),1.9,-2.0,1.9,-6.4,-3.1,15.8,.,.
C=CCn1c(COc2ccc(C)cc2)nnc1SCc1ccc([N+](=O)[O-])cc1,.,3.0,4.7,.,8.3,4.1,.,.
Cc1ncc(CO)c(/C=N/NC(=O)c2cc3c(s2)CCCC3)c1O,17.0,8.3,-14.4,37.5*,4.1,6.9,-12.8,26.5*
CCOC(=O)C1=C(N)Oc2cc(C)oc(=O)c2C1c1cccnc1 (configuration not stated),-0.3,2.0,4.2,20.6*,6.7,2.4,3.1,-0.1
COC(=O)c1ccccc1-c1ccc(/C=N/NC(=O)c2cc3ccccc3o2)o1,-51.2,-24.2,-1.0,-0.8,-2.3,-23.2,.,.
C[C@H](CO)N1C[C@H](C)[C@H](CN(C)S(=O)(=O)c2cn(C)cn2)Oc2ccc(NC(=O)Nc3ccc(C(F)(F)F)cc3)cc2CC1=O,-45.9,-35.6,0.0,3.8,-13.7,-30.1,.,.
O=C(Cc1ccccc1)N/N=C/c1cc(Br)cc(Br)c1O,20.2,6.8,-0.9,23.0*,-2.2,13.8,-7.2,24.8*

# Source: PubChem
